From ChEMBL document CHEMBL1629579, “Correlating echinocandin MIC and kinetic inhibition of fks1 mutant glucan synthases for Candida albicans: implications for interpretive breakpoints” (Antimicrob Agents Chemother, 2009)
≈ marks a conversion by molar mass, not a printed value.

Tests used:
Candida albicans [1] = experiment: Antimicrobial activity against Candida albicans 90028 by M27-A3 method in presence of 50% human serum; format: functional
In short: (§1)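 Broth microdilution per CLSI M27-A3 in RPMI 1640, done in triplicate on three separate days. Each strain was tested with and without 50% human serum. C. krusei ATCC 6258 and C. parapsilosis ATCC 22019 served as QC strains. Arithmetic means are reported, and geometric means were used for comparison.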

Candida albicans [2] = experiment: Antimicrobial activity against Candida albicans 1002 by M27-A3 method; format: functional
In short: (§2)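 Broth microdilution per CLSI M27-A3 in RPMI 1640, with and without 50% human serum, in triplicate. C. krusei ATCC 6258 and C. parapsilosis ATCC 22019 served as quality-control strains. MIC reported as arithmetic mean of three repetitions on separate days.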

Candida albicans [3] = experiment: Antimicrobial activity against Candida albicans 3107 by M27-A3 method in presence of 50% human serum; format: functional; in short: as §1
Candida albicans [4] = experiment: Antimicrobial activity against Candida albicans 3795 by M27-A3 method; format: functional; in short: as §2
Candida albicans [5] = experiment: Antimicrobial activity against Candida albicans 3795 by M27-A3 method in presence of 50% human serum; format: functional; in short: as §1
Candida albicans [6] = experiment: Antimicrobial activity against Candida albicans 119 harboring FKS1 T1921C mutant gene and FKS1 hotspot1 F641L mutant gene by M27-A3 method; format: functional; in short: as §1
Candida albicans [7] = experiment: Antimicrobial activity against Candida albicans 119 harboring FKS1 T1921C mutant gene and FKS1 hotspot1 F641L mutant gene by M27-A3 method in presence of 50% human serum; format: functional; in short: as §1
Candida albicans [8] = experiment: Antimicrobial activity against Candida albicans 177 harboring FKS1 T1922C mutant gene and FKS1 hotspot1 F641S mutant gene by M27-A3 method; format: functional; in short: as §1
Candida albicans [9] = experiment: Antimicrobial activity against Candida albicans 177 harboring FKS1 T1922C mutant gene and FKS1 hotspot1 F641S mutant gene by M27-A3 method in presence of 50% human serum; format: functional; in short: as §1
Candida albicans [10] = experiment: Antimicrobial activity against Candida albicans 2762 harboring FKS1 T1922C mutant gene and FKS1 hotspot1 F641S mutant gene by M27-A3 method; format: functional; in short: as §1
Candida albicans [11] = experiment: Antimicrobial activity against Candida albicans 89 harboring FKS1 C1934A mutant gene and FKS1 hotspot1 S645Y mutant gene by M27-A3 method; format: functional; in short: as §1
Candida albicans [12] = experiment: Antimicrobial activity against Candida albicans 85 harboring FKS1 C1934T mutant gene and FKS1 hotspot1 S645F mutant gene by M27-A3 method; format: functional; in short: as §1
Candida albicans [13] = experiment: Antimicrobial activity against Candida albicans 149 harboring FKS1 G1942T mutant gene and FKS1 hotspot1 D648Y mutant gene by M27-A3 method in presence of 50% human serum; format: functional; in short: as §1
Candida albicans [14] = experiment: Antimicrobial activity against Candida albicans 122 harboring FKS1 C1946A mutant gene and FKS1 hotspot1 P649H mutant gene by M27-A3 method; format: functional; in short: as §1
Candida albicans [15] = experiment: Antimicrobial activity against Candida albicans 121 harboring FKS1 G4082A mutant gene and FKS1 hotspot2 R1361H mutant gene by M27-A3 method; format: functional; in short: as §1
Candida albicans [16] = experiment: Antimicrobial activity against Candida albicans 121 harboring FKS1 G4082A mutant gene and FKS1 hotspot2 R1361H mutant gene by M27-A3 method in presence of 50% human serum; format: functional; in short: as §1
Candida albicans [17] = experiment: Antimicrobial activity against Candida albicans 90 harboring FKS1 G4082R mutant gene and FKS1 hotspot2 R1361R/H mutant gene by M27-A3 method in presence of 50% human serum; format: functional; in short: as §1
[18] = Inhibition of Candida albicans 177 1,3-beta-D-glucan synthase subunit FKS1p T1922C mutant
In short: (§3)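 Enzyme is product-entrapped 1,3-β-D-glucan synthase, enriched from membranes of each strain grown at 37°C with shaking in YPD broth to early stationary phase. Filtration polymerization assay uses [3H]UDPG, started by adding enzyme and run 60 min at 25°C. Echinocandins are added as serial dilutions, with 1% DMSO controls for anidulafungin. IC50 is from a variable-slope sigmoidal fit; values are triplicate arithmetic means.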

[19] = Inhibition of Candida albicans 2762 1,3-beta-D-glucan synthase subunit FKS1p T1922C mutant; in short: as §3
[20] = Inhibition of Candida albicans 89 1,3-beta-D-glucan synthase subunit FKS1p C1934A mutant; in short: as §3
[21] = Inhibition of Candida albicans 122 1,3-beta-D-glucan synthase subunit FKS1p C1946A mutant; in short: as §3
[22] = Inhibition of Candida albicans 121 1,3-beta-D-glucan synthase subunit FKS1p G4082A mutant; in short: as §3
Candida albicans SC5314 = experiment: Activity at Candida albicans SC5314 1,3-beta-D-glucan synthase subunit FKS1p
In short: (§4)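 Glucan synthase from cells grown at 37°C with vigorous shaking to early stationary phase in YPD. Membrane enzyme enriched by product entrapment. Serial echinocandin dilutions; ANF controls held 1% DMSO. Reaction started by adding enzyme, run 60 min at 25°C in a filtration polymerization assay, stopped on ice. IC50 from a variable-slope sigmoidal fit; means of three repetitions on separate days.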

Candida albicans [23] = experiment: Activity at Candida albicans 36082 1,3-beta-D-glucan synthase subunit FKS1p; in short: as §4
Candida albicans [24] = experiment: Activity at Candida albicans 1002 1,3-beta-D-glucan synthase subunit FKS1p; in short: as §4
Candida albicans [25] = experiment: Activity at Candida albicans 119 1,3-beta-D-glucan synthase subunit FKS1p T1921C mutant
In short: (§5)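 Product-entrapped 1,3-β-D-glucan synthase from cells grown in YPD at 37°C to early stationary phase. Wells held 50 mM HEPES pH 7.5, 10% glycerol, 1.5 mg/ml BSA, 25 mM KF, 1 mM EDTA, 25 μM GTP-γ-S, 1 μg enzyme and [3H]UDPG (0.015–2 mM). Reactions ran 60 min at 25°C. Vmax and Km came from Lineweaver-Burke plots, in triplicate.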

Candida albicans [26] = experiment: Activity at Candida albicans 177 1,3-beta-D-glucan synthase subunit FKS1p T1922C mutant; in short: as §5
Candida albicans [27] = experiment: Activity at Candida albicans 205 1,3-beta-D-glucan synthase subunit FKS1p T1933C mutant; in short: as §5
Candida albicans [28] = experiment: Activity at Candida albicans 5415 1,3-beta-D-glucan synthase subunit FKS1p T1933C mutant; in short: as §5
Candida albicans [29] = experiment: Activity at Candida albicans 85 1,3-beta-D-glucan synthase subunit FKS1p C1934T mutant; in short: as §5
Candida albicans [30] = experiment: Activity at Candida albicans 90 1,3-beta-D-glucan synthase subunit FKS1p G4082R mutant; in short: as §5
Candida albicans [31] = experiment: Activity at Candida albicans A15-10 1,3-beta-D-glucan synthase subunit FKS1p T1933C mutant

CC[C@H](C)C[C@H](C)CCCCCCCCC(=O)N[C@H]1C[C@@H](O)[C@@H](NCCN)NC(=O)[C@@H]2[C@@H](O)CCN2C(=O)[C@H]([C@H](O)CCN)NC(=O)[C@H]([C@H](O)[C@@H](O)c2ccc(O)cc2)NC(=O)[C@@H]2C[C@@H](O)CN2C(=O)[C@H]([C@@H](C)O)NC1=O [CASPOFUNGIN]
MIC (Candida albicans [1]): 0.25 µg/mL | MIC (Candida albicans [2]): 0.33 µg/mL (≈ 0.302 µM) | MIC (Candida albicans [3]): 0.33 µg/mL | MIC (Candida albicans [4]): 0.33 µg/mL (≈ 0.302 µM) | MIC (Candida albicans [5]): 0.5 µg/mL | MIC (Candida albicans [6]): 2 µg/mL (≈ 1.83 µM) | MIC (Candida albicans [7]): 8 µg/mL | MIC (Candida albicans [8]): 4 µg/mL (≈ 3.66 µM) | MIC (Candida albicans [9]): 16 µg/mL | MIC (Candida albicans [10]): 3.33 µg/mL (≈ 3.05 µM) | MIC (Candida albicans [11]): 8 µg/mL (≈ 7.32 µM) | MIC (Candida albicans [12]): 4 µg/mL (≈ 3.66 µM) | MIC (Candida albicans [13]): 4 µg/mL | MIC (Candida albicans [14]): 4 µg/mL (≈ 3.66 µM) | MIC (Candida albicans [15]): 2 µg/mL (≈ 1.83 µM) | MIC (Candida albicans [16]): 8 µg/mL | MIC (Candida albicans [17]): 4 µg/mL | IC50 [18]: 1.091 µg/mL (≈ 0.998 µM) | Ki [18]: 1.8176 µg/mL (≈ 1.66 µM) | IC50 [19]: 0.91 µg/mL (≈ 0.832 µM) | Ki [19]: 0.49893 µg/mL (≈ 0.456 µM) | IC50 [20]: 2.075 µg/mL (≈ 1.9 µM) | Ki [20]: 0.86 µg/mL (≈ 0.787 µM) | IC50 [21]: 0.08266 µg/mL (≈ 0.0756 µM) | Ki [21]: 0.29167 µg/mL (≈ 0.267 µM) | IC50 [22]: 0.03372 µg/mL (≈ 0.0308 µM) | Ki [22]: 0.308 µg/mL (≈ 0.282 µM) | Km (Candida albicans SC5314): 125 µM | Vmax (Candida albicans SC5314): 6.72 nmol/min | Km (Candida albicans [23]): 89 µM | Vmax (Candida albicans [23]): 5.87 nmol/min | Km (Candida albicans [24]): 122 µM | Vmax (Candida albicans [24]): 5.8 nmol/min | Km (Candida albicans [25]): 54 µM | Vmax (Candida albicans [25]): 2.54 nmol/min | Km (Candida albicans [26]): 50 µM | Vmax (Candida albicans [26]): 4.4 nmol/min | Km (Candida albicans [27]): 116 µM | Vmax (Candida albicans [27]): 5.54 nmol/min | Km (Candida albicans [28]): 98 µM | Vmax (Candida albicans [28]): 3.12 nmol/min | Km (Candida albicans [29]): 25 µM | Vmax (Candida albicans [29]): 1.83 nmol/min | Km (Candida albicans [30]): 31 µM | Vmax (Candida albicans [30]): 2.36 nmol/min | Km (Candida albicans [31]): 91 µM | Vmax (Candida albicans [31]): 3.26 nmol/min
